Series [1] is described as follows: Solubility testing in PEG-300-based injectable formulation. In kind it is physicochemical. The conditions noted are these: for Relative solubility in the PEG-300-based formulation: comparison in words; for Maximum amount that could be administered IP in the PEG-300 formulation: injection volume limit of ~0.5 mL, mice; for Maximum soluble dose: IP injection, injectable formulation. Summed up:
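Formulation: 10% ethanol (v/v), 10% glycerol (v/v), 10% 2-hydroxypropyl-β-cyclodextrin (w/v), 35% PEG-300 (v/v) in water. Pre-weighed compound was dissolved or suspended in ethanol, then combined with the other components and vortexed 15 min to make a 28 mM solution or suspension. […] IP dose was limited by an injection volume of ~0.5 mL.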

The target in series [2] is T1, Antares (Oplophorus gracilirostris, UniProt Q9GV45, A31E/A60N/A81I/F95D/I117V/K70R/L54V/L99Q/M102K/N193R/P142E/Q151K/Q38R/Q45L/V71I/Y165I). As to the kind of experiment: Enzymatic analysis of Antares with furimazine analogs. The series is classed as biochemical. The conditions noted are these: purified Antares; for Vmax and thereby kcat compared to furimazine: DPBS with 0.01% FBS.

Series [3] addresses T1, Antares. Kind of series: Hydrodynamic transfection and bioluminescence imaging of nude mice. In kind it is in vivo.
In series [4] the test system is Orange CaMBI. The series is classed as in vivo, mice. The conditions noted are these: sustained-release HFz (P-407). Put shortly: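 Transgenic mice doubly hemizygous for albumin-Cre and CAG-LSL-Orange CaMBI 110, abdominal hair removed, anesthetized with IP ketamine 200 mg/kg in 100 µL water. Test compound given with poloxamer-407 in 480 µL water. Imaged in a lab-built system, time-lapse with <1 s exposures on a consumer digital camera, with vasopressin given. Decay fitted as monoexponential.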

The format of series [5] is in vivo, mice. Summed up:
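Male C57Bl/6 mice, 4 months old, received three daily IP injections: 12 mg P-407 in 480 µL water; 12 mg P-407 plus 1.7 mg test compound in 480 µL water; or test compound in P-407 at 1.3 or 4.2 µmol. Body weight was tracked. On day 4 mice were euthanized by CO2 and cardiac exsanguination, with terminal blood taken for CBC and serum biochemistry. Lung, liver and kidney were examined histologically.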

In series [6] the target is T1, Antares.
For series [7] the following is noted: previously published PEG-300-based aqueous formulation; cited from earlier work.
The subject of series [8] is Orange CaMBI. The conditions noted are these: liver; cited from earlier work.
Series [9] addresses T1, Antares. The conditions noted are these: limited amount of furimazine that can be administered; cited from earlier work.
Series [10] has as its target T1, Antares. As to the kind of experiment: Decay of Antares luminescence signal over time. In kind it is biochemical. The conditions noted are these: purified Antares, 60 min.
A short description of another series: physchem. The conditions noted are these: aqueous with cosolvent or surfactant or cyclodextrin.
A further series deals with AkaLuc. The conditions noted are these: AkaLuc with AkaLumine, intrapulmonary locations; cited from earlier work.
Series [11] can be described thus: Substrate stability at 37 °C in DPBS with or without 10% FBS. The series is classed as in vitro ADME.
Series [12] concerns the target T1, Antares. As to the kind of experiment: Spectral analysis of Antares with furimazine analogs. In kind it is biochemical. The conditions noted are these: 400 to 700 nm.
Where [13] appears, read: 1.3 μmol IP, PEG-300 formulation, mouse liver.

The source of these data is paper PMC10907227 (Nature methods, 2020).

In brackets after ≈: the same amount, converted by molar mass. Entries after “also recorded” stand apart in the source; their conditions may differ.

On to `O=c1c(Cc2ccco2)nc2c(Cc3ccccc3)[nH]c(-c3cccc(O)c3)cn1-2` [compound B, 8-benzyl-2-(furan-2-ylmethyl)-6-(3-hydroxyphenyl)imidazo[1,2-a]pyrazin-3(7H)-one], for which, in series [1], the “Relative solubility in the PEG-300-based formulation” value was “noticeably more soluble than compounds A and C”; the “Maximum amount that could be administered IP in the PEG-300 formulation” value was “up to 13.3 μmol”. Also, on Antares [2], the “kcat/KM compared to furimazine” value is “higher kcat/KM”. On Antares [3] (4.2 μmol HFz IP), the “Integrated signal over 20 min compared with Antares2-DTZ” value is recorded as “significantly exceed that of Antares2-DTZ” and the “Integrated signal over 20 min compared with LumiScarlet-8pyDTZ” value is on record as “appeared higher than that of LumiScarlet-8pyDTZ, but narrowly missed statistical significance”. Besides, the Persistence of emission result on Antares [3] (4.2 μmol HFz IP, 20 min) was “uniquely sustained emission”. Besides, in the series on Orange CaMBI [4], the “Time signals were bright enough to be seen by the naked eye in the dark” value is reported as > 1 h. For the same compound, the “Time of peak brightness after substrate injection” value in the series with Orange CaMBI [4] (liver) worked out at 24 min. Moreover, the “Time after injection at which brightness dropped to half of its peak” value with Orange CaMBI [4] (monoexponential kinetics) is on record as ~ 60 min. Besides, the “Gross examination of organs and histology of liver, lung and kidney” value in [5] (HFz with P-407, three daily IP injections, listed as HFz) is on record as “no signs of toxicity; also recorded: no abnormalities were found”. This compound came in with a Saturating dose on Antares [6] (IP, PEG-300 formulation, liver) of 4.2 µmol. Moreover, the “Light (brightness) relative to the maximum/saturating dose of furimazine” value at Antares [6] (substrate at saturating (maximal) dose, IP, Antares-expressing transgenic mice) was “approximately four-fold”.
With `O=c1c(Cc2ccco2)nc2c(Cc3ccccc3)[nH]c(-c3ccccc3)cn1-2` [furimazine], the “Solubility in the PEG-300-based formulation” value in series [1] (35% PEG-300, 10% ethanol, 10% glycerol, 10% hydroxypropylcyclodextrin in water) was 2.8 mM (≈ 1070 µg/mL). The “Relative solubility in the PEG-300-based formulation” value in series [1] is “more soluble than DTZ”. Also, the “Maximum dosage limited by poor aqueous solubility” value in series [7] is 1.3 µmol. The “Duration of previous Orange CaMBI imaging sessions” value in the series with Orange CaMBI [8] is reported as ≤ 6 min. Besides, the “Photon output of Antares relative to FLuc in vivo” value at Antares [9] is on record as “~ three-fold”.
For the compound `O=c1c(Cc2ccco2)nc2c(Cc3ccccc3)[nH]c(-c3ccc(O)cc3)cn1-2` [compound A, 8-benzyl-2-(furan-2-ylmethyl)-6-(4-hydroxyphenyl)imidazo[1,2-a]pyrazin-3(7H)-one], in series [1] (28 mM, backlit image), the “Appearance at 28 mM in the PEG-300-based formulation” value is “insoluble pellet”. Moreover, the “Decrease of light output over time compared with the other substrates” value at Antares [10] is on record as “decreased more rapidly over time”. Moreover, the “Total integrated output compared with furimazine” value on Antares [6] (1.3 μmol IP, PEG-300 vehicle, liver) is recorded as “more total integrated output”.
One may read the solubility as the concentration that dissolves in the medium under given conditions. Take `Nc1cccc(-c2cn3c(=O)c(Cc4ccco4)nc-3c(Cc3ccccc3F)[nH]2)c1F` [compound F, 6-(3-amino-2-fluorophenyl)-8-(2-fluorobenzyl)-2-(furan-2-ylmethyl)imidazo[1,2-a]pyrazin-3(7H)-one]: the “Vmax and thereby kcat compared to compound E” value on Antares [2] is “higher Vmax and thereby kcat”. Besides, at Antares [3] (1.3 μmol FFz IP, not statistically significant), the “Brightness compared with AkaLuc with AkaLumine” value is “tended to produce more brightness”. The “Body weight, blood chemistry, or histology” value in [5] (1.3 μmol FFz in P-407 daily for three days) is “No abnormalities”. The Blood chemistry entry in series [5] (4.2 μmol FFz, daily for three days) is “abnormal blood chemistry”. In addition, in [5] (in P-407, IP, mice), the “Dose that can be safely administered” value is 1.3 µmol. For the same compound, the “Peak signal compared to compound E” value on Antares [6] (1.3 μmol, in vivo) is on record as “further increase in peak signal”. At Antares [6] (IP), the “Light from mouse liver, 1.3 μmol FFz compared with 4.2 μmol HFz” value was “more light” and the “Light, 4.2 μmol compared with 1.3 μmol of FFz” value is given as “more light”. In “physchem”, this compound yielded a solubility of 8.8 mM (≈ 3810 µg/mL).
In the case of `Oc1c(Cc2ccccc2)nc2c(-c3ccncc3)nc(-c3ccccc3)cn12` [8pyDTZ, reference compound], the Maximum soluble dose in [1] was determined as 4 µmol.
For the compound `CN(C)c1ccc(/C=C/C=C/C2=N[C@@H](C(=O)O)CS2)cc1` [AkaLumine], in the series with AkaLuc, the “Detectable light per reporter molecule relative to FLuc and D-luciferin” value is given as ~ 13 times.
With `O=c1c(Cc2ccccc2)nc2c(-c3ccccc3)[nH]c(-c3ccccc3)cn1-2` [DTZ, diphenylterazine, reference compound], the Maximum soluble dose in series [1] was 1 µmol.
For `Nc1cccc(-c2cn3c(=O)c(Cc4ccco4)nc-3c(Cc3ccccc3)[nH]2)c1F` [compound E, 6-(3-amino-2-fluorophenyl)-8-benzyl-2-(furan-2-ylmethyl)imidazo[1,2-a]pyrazin-3(7H)-one], on Antares [2], the “Vmax and thereby kcat compared to furimazine” value is “improved Vmax and thereby kcat versus furimazine”. Further, in [11], the “Stability in serum compared to furimazine” value is on record as “retaining the improved stability in serum”. In addition, on Antares [12], the “Effect on emission spectrum of Antares” value is listed as “do not alter the emission spectrum of Antares”. For the same compound, at Antares [6] (setting [13]), the “Improvement of signal output over HFz” value was “approximately three-fold” and the “Signal output compared with HFz” value is on record as “brighter signal outputs than HFz”.
Consider `O=c1c(Cc2ccco2)nc2c(Cc3ccccc3)[nH]c(-c3cccc(O)c3F)cn1-2` [compound D, 8-benzyl-6-(2-fluoro-3-hydroxyphenyl)-2-(furan-2-ylmethyl)imidazo[1,2-a]pyrazin-3(7H)-one], for which, on Antares [2], the “Vmax and thereby kcat compared to furimazine” value was “improved Vmax and thereby kcat versus furimazine”. Also, the “Stability in serum compared to furimazine” value in series [11] is recorded as “retaining the improved stability in serum”. In addition, the “Effect on emission spectrum of Antares” value on Antares [12] is on record as “do not alter the emission spectrum of Antares”. The “Signal output compared with HFz” value at Antares [6] (setting [13]) is given as “brighter signal outputs than HFz”.
In the case of `Nc1cccc(-c2cn3c(=O)c(Cc4ccco4)nc-3c(Cc3ccccc3)[nH]2)c1` [compound C, 6-(3-aminophenyl)-8-benzyl-2-(furan-2-ylmethyl)imidazo[1,2-a]pyrazin-3(7H)-one], the “Maximum amount that could be administered IP in the PEG-300 formulation” value in series [1] is 4.2 µmol.
